The structures appear in SMILES notation.

As a reminder, the IC50 is the midpoint of a concentration-inhibition curve.

One series concerns Entamoeba histolytica. Briefly: Antiamoebic activity against Entamoeba histolytica HM-1:IMSS trophozoites incubated for 10 mins under nitrogen gassed condition measured after 72 hrs by eosin staining based micro dilution method. The class given is functional. An outline of the steps:
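Microdilution in 96-well plates with trophozoites in Diamond TYIS-33 medium at 10^5 cells per mL. Compounds dissolved in ethanol (level non-inhibitory to amoebae), stock 1 mg/mL, tested in triplicate. Plate sealed, gassed with nitrogen 10 min, incubated 37 °C for 72 h. Then medium removed, washed with 0.9% NaCl, methanol-fixed and stained with 0.5% aqueous eosin for 15 min, OD read at 490 nm. IC50 from non-linear regression of % inhibition versus control. At least two independent experiments.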

Series [1] is described as follows: Cytotoxicity against human A549 cells assessed as reduction in cell viability after 48 hrs by MTT assay. The class given is toxicity, cell-based. The method, boiled down: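 Cells seeded at 8000/well in Ham's F-12 with 10% FBS and grown to 80–90% confluence. Medium then replaced with drug-containing medium with 1% FBS; drug range […], each concentration in triplicate, medium-only negative controls. Stocks made in ethanol, diluted in medium. Incubated at 37 °C, 5% CO2 for 48 h. MTT (5 mg/ml) added for 4 h, formazan dissolved in DMSO, absorbance read at 560 nm with 670 nm reference. Viability relative to controls; IC50 from concentration–viability plot.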
On the technique in general: Formazan colour is commonly taken as a measure of viable cells.

In the series with Entamoeba histolytica, `CN(C)CCOc1ccc(C(=O)N/N=C/c2ccc([N+](=O)[O-])cc2)cc1` registered an IC50 of 2.4 µM.
On the same count and under the same terms, the figure for `COc1cc(/C=N/NC(=O)c2ccc(OCCN(C)C)cc2)ccc1OC(C)C` is 4.13 µM.
Regarding `Cc1ncc([N+](=O)[O-])n1CCO` [METRONIDAZOLE], in series [1], the IC50 at 48 h is greater than 100 µM. This compound yielded an IC50 with Entamoeba histolytica of 1.89 µM.
As to `Cc1ccc(/C=N/NC(=O)c2ccc(OCCN(C)C)cc2)cc1`, the IC50 at 48 h in series [1] stood at 475 µM. This compound displayed an IC50 with Entamoeba histolytica of 1.86 µM.
Turning to `CN(C)CCOc1ccc(C(=O)N/N=C/c2cccc([N+](=O)[O-])c2)cc1`, in the series on Entamoeba histolytica, half-maximal inhibition (IC50) was put at 2.8 µM.
Turning to `COc1ccc(/C=N/NC(=O)c2ccc(OCCN(C)C)cc2)cc1OC`, the IC50 in the series with Entamoeba histolytica was 2.69 µM.
Same read-out and setting: the figure for `CN(C)CCOc1ccc(C(=O)N/N=C/c2ccc(O)cc2)cc1` is 2.21 µM.
As for `CN(C)CCOc1ccc(C(=O)N/N=C/c2ccccc2Cl)cc1`, the IC50 at 48 h in series [1] amounted to 134 µM. Half-maximal inhibition with Entamoeba histolytica (IC50) was put at 0.23 µM.
Compound `CN(C)CCOc1ccc(C(=O)N/N=C/c2ccc(Cl)c(Cl)c2)cc1` came in with a 50% inhibitory concentration (IC50) in the series with Entamoeba histolytica of 2.81 µM.
As for `COc1ccc(OC)c(/C=N/NC(=O)c2ccc(OCCN(C)C)cc2)c1`, the IC50 at 48 h in series [1] worked out at 110 µM. In addition, the half-maximal inhibitory concentration (IC50) in the series on Entamoeba histolytica came out at 1.81 µM.
Turning to `CN(C)CCOc1ccc(C(=O)N/N=C/c2ccccc2)cc1`, the concentration for half-maximal inhibition (IC50) at 48 h in series [1] is 268 µM. In addition, the half-inhibitory concentration (IC50) with Entamoeba histolytica is 1.43 µM.
On the same counts, the results for `CCOC(OCC)c1ccc(/C=N/NC(=O)c2ccc(OCCN(C)C)cc2)cc1` are 172 µM and 1.14 µM.
In the case of `CCc1ccc(/C=N/NC(=O)c2ccc(OCCN(C)C)cc2)cc1`, half-maximal inhibition with Entamoeba histolytica (IC50) required 5.65 µM.
As to `Cc1cc(C)c(/C=N/NC(=O)c2ccc(OCCN(C)C)cc2)c(C)c1`, the IC50 at 48 h in series [1] came out at 81.7 µM. In the series with Entamoeba histolytica, this compound returned an IC50 of 1.89 µM.
As for `COc1ccc(/C=N/NC(=O)c2ccc(OCCN(C)C)cc2)cc1`, in series [1], the IC50 at 48 h was found to be 126 µM. In the series on Entamoeba histolytica, this compound registered an IC50 of 1.53 µM.
For the compound `COc1cc(/C=N/NC(=O)c2ccc(OCCN(C)C)cc2)ccc1O`, the IC50 with Entamoeba histolytica is 2.41 µM.
Turning to `COc1cc(/C=N/NC(=O)c2ccc(OCCN(C)C)cc2)ccc1OC(C)=O`, the IC50 at 48 h in series [1] is 186 µM. The compound further returned a half-maximal inhibitory concentration (IC50) in the series with Entamoeba histolytica of 0.79 µM.
In the series with Entamoeba histolytica, `CC(C)c1ccc(/C=N/NC(=O)c2ccc(OCCN(C)C)cc2)cc1` showed a 50% inhibitory concentration (IC50) of 3.45 µM.
`CC(C)Oc1ccc(/C=N/NC(=O)c2ccc(OCCN(C)C)cc2)cc1` returned an IC50 in the series with Entamoeba histolytica of 7.65 µM.
In the case of `CN(C)CCOc1ccc(C(=O)N/N=C/c2ccc(N(C)C)cc2)cc1`, the IC50 at 48 h in series [1] was determined as 481 µM. Also, 1.89 µM corresponded to half-maximal inhibition in the series with Entamoeba histolytica (IC50).
For `CN(C)CCOc1ccc(C(=O)N/N=C/c2ccc(Cl)cc2)cc1`, in that order: 69.4 µM and 0.79 µM.
For `CN(C)CCOc1ccc(C(=O)N/N=C/c2cc(Br)c(O)c(Br)c2)cc1`, in that order: 281 µM and 1.17 µM.
Regarding `CN(C)CCOc1ccc(C(=O)N/N=C/c2ccccn2)cc1`, the midpoint of inhibition in the series with Entamoeba histolytica, the IC50, lay at 2.37 µM.
Consider `CN(C)CCOc1ccc(C(=O)N/N=C/c2ccc3c(c2)OCO3)cc1`, for which, in series [1], the half-maximal inhibitory concentration (IC50) at 48 h came to 548 µM. The compound also yielded an IC50 in the series with Entamoeba histolytica of 1.06 µM.
For the compound `Cc1ccsc1/C=N/NC(=O)c1ccc(OCCN(C)C)cc1`, the IC50 in the series on Entamoeba histolytica amounted to 4.98 µM.
Still for that read-out and setting: the figure for `COc1c(O)ccc(/C=N/NC(=O)c2ccc(OCCN(C)C)cc2)c1Br` is 3.61 µM.
With `CN(C)CCOc1ccc(C(=O)N/N=C/c2ccccc2O)cc1`, in series [1], the IC50 at 48 h is 404 µM. Moreover, half-maximal inhibition in the series on Entamoeba histolytica (IC50) was put at 1.76 µM.
In turn, `CN(C)CCOc1ccc(C(=O)N/N=C/c2ccc(O)c(O)c2)cc1` came in with an IC50 in the series with Entamoeba histolytica of 6.4 µM.
Same read-out and setting: the result for `CCOc1ccc(/C=N/NC(=O)c2ccc(OCCN(C)C)cc2)cc1` reads 3.77 µM.
Regarding `CN(C)CCOc1ccc(C(=O)N/N=C/c2cccc(Cl)c2)cc1`, in series [1], the IC50 at 48 h turned out to be 140 µM. The same compound registered an IC50 with Entamoeba histolytica of 1.01 µM.

(Values after ChEMBL document CHEMBL3875158, “Synthesis and biological evaluation of 4-(2-(dimethylamino)ethoxy)benzohydrazide derivatives as inhibitors of Entamoeba histolyica” (Eur J Med Chem, 2016).)
